How the values were obtained:
[1] = Partition coefficient (logP); format: physicochemical; conditions: octanol/water
Outline: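 Octanol and water pre-equilibrated (shaken 6 h, stood overnight); ~0.5 mg compound added, shaken 1 h at room temperature, centrifuged 1 h at 1000 rpm, left 30 h to equilibrate. Each phase read by UV absorbance, concentration from extinction coefficients via Beer-Lambert using standard curves over 2-300 µM. Duplicate or triplicate; mean of two values within 15%.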

[2] = test system: MCF7; assay: In vitro cytotoxic concentration required to reduce MCF-7 cell growth by 50%; format: functional; conditions: Homo sapiens
Outline: (§1)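 MCF-7 cells kept in RPMI 1640 with 10% heat-inactivated FBS, penicillin and streptomycin; 5×10^4 to 6×10^4 cells per well dosed with compound in PBS at final 0.001, 0.01, 0.1, 1, 10 and 100 µM; 48 h at 37 °C, 10% CO2. Brief trypsin release, viable cells counted by trypan blue exclusion; triplicate, untreated wells as control. CC50 = concentration giving 50% growth reduction versus control.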

[3] = test system: MCF7; assay: Cytotoxic activity against MCF-7 cell lines.; format: functional, Homo sapiens; outline: as §1
[4] = test system: MCF7; assay: Tested for intracellular levels of AZT phosphate against MCF-7 cell lines.; format: functional, Homo sapiens
Outline: (§2)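 About 1.5×10^6 MCF-7 or 3×10^6 CEM cells exposed to 100 µM compound for 17 h, then medium removed. Phosphorylated fractions (phosphates plus phosphoramidate) dephosphorylated with potato acid phosphatase in potassium hydrogen phthalate buffer, 4 h at 37 °C, dried, reconstituted in FPIA buffer; AZT quantified by RIA and phosphorylated amounts extrapolated. Reported as pmol per million cells.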

[5] = test system: CCRF-CEM; assay: Tested for intracellular levels of AZT phosphate against CEM cell lines.; format: functional, Homo sapiens; outline: as §2
[6] = test system: CCRF-CEM; assay: Cytotoxic activity against CEM cell lines.; format: functional, Homo sapiens
[7] = test system: MCF7; assay: Tested for intracellular levels of phosphoramidate against MCF-7 cell lines.; format: functional, Homo sapiens; outline: as §2
[8] = test system: CCRF-CEM; assay: Tested for intracellular levels of phosphoramidate against CEM cell lines.; format: functional, Homo sapiens; outline: as §2

Row | Structure (SMILES) | logP [1] | CC50 [2] | other results
1 | COC(=O)[C@H](CC(C)C)NP(=O)(O)OC[C@H]1OC(n2cc(C)c(=O)[nH]c2=O)C[C@H]1N=[N+]=[N-] (stereo not given in full) | -1.5 | > 100 µM | 
2 | CNC(=O)[C@H](Cc1ccc(O)cc1)NP(=O)(O)OC[C@H]1OC(n2cc(C)c(=O)[nH]c2=O)C[C@H]1N=[N+]=[N-] (stereo not given in full) | -1.38 | > 100 µM | 
3 | Cc1cn(C2C[C@@H](N=[N+]=[N-])[C@@H](COP(=O)(O)N[C@@H](Cc3c[nH]c4ccccc34)C(=O)NC3CC3)O2)c(=O)[nH]c1=O (stereo not given in full) | -1.39 | 90 µM | 
4 | Cc1cn(C2C[C@@H](N=[N+]=[N-])[C@@H](COP(=O)(O)N[C@@H](Cc3c[nH]c4ccccc34)C(=O)NC(C)C)O2)c(=O)[nH]c1=O (stereo not given in full) | -1.3 | > 100 µM | 
5 | CCNC(=O)[C@H](Cc1c[nH]c2ccccc12)NP(=O)(O)OC[C@H]1OC(n2cc(C)c(=O)[nH]c2=O)C[C@H]1N=[N+]=[N-] (stereo not given in full) | -1.53 | > 100 µM | 
6 | COC(=O)[C@H](Cc1ccc(O)cc1)NP(=O)(O)OC[C@H]1OC(n2cc(C)c(=O)[nH]c2=O)C[C@H]1N=[N+]=[N-] (stereo not given in full) | -1.59 | 10 µM | 
7 | CNC(=O)[C@@H](Cc1c[nH]c2ccccc12)NP(=O)(O)OC[C@H]1OC(n2cc(C)c(=O)[nH]c2=O)C[C@H]1N=[N+]=[N-] (stereo not given in full) | -1.89 | > 100 µM | 
8 | CNC(=O)[C@@H](Cc1ccccc1)NP(=O)(O)OC[C@H]1OC(n2cc(C)c(=O)[nH]c2=O)C[C@H]1N=[N+]=[N-] (stereo not given in full) | -1.7 | > 100 µM | 
9 | COC(=O)[C@@H](NP(=O)(O)OC[C@H]1OC(n2cc(C)c(=O)[nH]c2=O)C[C@H]1N=[N+]=[N-])C(C)C (stereo not given in full) | -1.56 | 6 µM | 
10 | Cc1cn(C2C[C@@H](N=[N+]=[N-])[C@@H](COP(=O)(O)N[C@@H](Cc3c[nH]c4ccccc34)C(=O)NC3CCCCC3)O2)c(=O)[nH]c1=O (stereo not given in full) | -0.914 | 16 µM | 
11 | CNC(=O)[C@H](C)NP(=O)(O)OC[C@H]1OC(n2cc(C)c(=O)[nH]c2=O)C[C@H]1N=[N+]=[N-] (stereo not given in full) | -1.21 | > 100 µM | 
12 | CNC(=O)[C@H](CC(C)C)NP(=O)(O)OC[C@H]1OC(n2cc(C)c(=O)[nH]c2=O)C[C@H]1N=[N+]=[N-] (stereo not given in full) | -1.52 | > 100 µM | 
13 | CNC(=O)[C@@H](NP(=O)(O)OC[C@H]1OC(n2cc(C)c(=O)[nH]c2=O)C[C@H]1N=[N+]=[N-])C(C)C (stereo not given in full) | -1.64 | 2.2 µM | 
14 | COC(=O)[C@H](C)NP(=O)(O)OC[C@H]1OC(n2cc(C)c(=O)[nH]c2=O)C[C@H]1N=[N+]=[N-] (stereo not given in full) | -1.25 | 5.8 µM | 
15 | CNC(=O)[C@H](Cc1c[nH]c2ccccc12)NP(=O)(O)OC[C@H]1OC(n2cc(C)c(=O)[nH]c2=O)C[C@H]1N=[N+]=[N-] (stereo not given in full) | -1.38 | 0.016 µM | 
16 | COC(=O)CNP(=O)(O)OC[C@H]1OC(n2cc(C)c(=O)[nH]c2=O)C[C@H]1N=[N+]=[N-] (stereo not given in full) | -1.24 | > 100 µM | 
17 | CNC(=O)[C@H](Cc1ccccc1)NP(=O)(O)OC[C@H]1OC(n2cc(C)c(=O)[nH]c2=O)C[C@H]1N=[N+]=[N-] (stereo not given in full) | -1.49 | 1.4 µM | 
18 | COC(=O)[C@@H](Cc1ccccc1)NP(=O)(O)OC[C@H]1O[C@@H](n2cc(C)c(=O)[nH]c2=O)C[C@@H]1N=[N+]=[N-] | -1.33 | > 100 µM | 
19 | COC(=O)[C@H](Cc1ccccc1)NP(=O)(O)OC[C@H]1O[C@@H](n2cc(C)c(=O)[nH]c2=O)C[C@@H]1N=[N+]=[N-] | -1.84 | 0.4 µM | Cytotoxicity [3]: 0.4 µM; Amount [4]: 221 pM (10e6*cells)-1; Amount [5]: 120.7 pM (10e6*cells)-1; Cytotoxicity [6]: >100 µM; Amount [7]: 295 pM (10e6*cells)-1; Amount [8]: 7.8 pM (10e6*cells)-1
20 | COC(=O)[C@@H](Cc1c[nH]c2ccccc12)NP(=O)(O)OC[C@H]1O[C@@H](n2cc(C)c(=O)[nH]c2=O)C[C@@H]1N=[N+]=[N-] | -1.36 | > 100 µM | 
21 | COC(=O)[C@H](Cc1c[nH]c2ccccc12)NP(=O)(O)OC[C@H]1O[C@@H](n2cc(C)c(=O)[nH]c2=O)C[C@@H]1N=[N+]=[N-] | -0.686 | 0.059 µM | Cytotoxicity [3]: 0.059 µM; Amount [4]: 196.5 pM (10e6*cells)-1; Amount [5]: 115.8 pM (10e6*cells)-1; Cytotoxicity [6]: >100 µM; Amount [7]: 213.6 pM (10e6*cells)-1; Amount [8]: 14.6 pM (10e6*cells)-1
22 | CNC(=O)CNP(=O)(O)OC[C@H]1O[C@@H](n2cc(C)c(=O)[nH]c2=O)C[C@@H]1N=[N+]=[N-] | -1.15 | 5 µM | 
23 | Cc1cn([C@H]2C[C@H](N=[N+]=[N-])[C@@H](CO)O2)c(=O)[nH]c1=O [ZIDOVUDINE] |  |  | Cytotoxicity [3]: 0.008 µM; Amount [4]: 2658.4 pM (10e6*cells)-1; Amount [5]: 810.9 pM (10e6*cells)-1; Cytotoxicity [6]: 14.3 µM
